Series [1] relates to MRC-5 (human lung fibroblast) cells. Put plainly: MTT cytotoxicity assay in MRC-5 cells. In kind it is cell-based. The note with it: read-out: IC50 MRC-5 Normoxia, MRC-5 normal lung fibroblasts.
Series [2] has as its system HeLa and A549 cell lines. The class given is cell-based, human.
Series [3] concerns A549 cells. Put plainly: Cellular uptake of cobalt by GFAAS, normalised to protein. The class given is cell-based, human. The note with it: A549, 100 μM complex, 24 h.
Series [4] deals with A549 (human lung cancer) cells. Put plainly: MTT cytotoxicity assay in A549 cells. The class given is cell-based. On the technique in general: Tetrazolium assays rely on reduction of a dye to a coloured formazan, in cell work by metabolically active cells.
Series [5] deals with HeLa (human cervical cancer) cells. In words: MTT cytotoxicity assay in HeLa cells. The class given is cell-based. The note with it: for IC50: Homo sapiens, HeLa.
For series [6] the following is noted: observed in other studies; cited from earlier work.
Series [7] can be described thus: Cyclic voltammetry in anhydrous DMF. In kind it is physicochemical. The note with it: vs SCE, glassy carbon, 0.10 M TBAP, 100 mV/s, 25 °C; for Epc, Co(III/II): irreversible peak potential.
Series [8] in a line: N-methylimidazole challenge. The class given is physicochemical. The note with it: 1 mM complex, 5 mM N-methylimidazole, pH 7.4 PBS, 37 °C, 24 h. A digest of the protocol:
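Complex at 1 mM final in pH 7.4 PBS with 5 mM N-methylimidazole as competing ligand. Analysed by RP-HPLC right after mixing, then again after 24 h at 37 °C. C18 column (250 × 4.6 mm, 5 μm), 1 mL/min, UV at 220 and 260 nm. Gradient: 10% MeOH/water with 0.1% TFA for 5 min, then linear to 100% MeOH (0.1% TFA) over 20 min. Starting, mono- and disubstituted species quantified from peak areas.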

The test system of series [9] is hypoxic cells. To be noted: uptake, hypoxia vs normoxia; cited from earlier work.
For series [10] the following is noted: value reported for the hypoxia-imaging agent; cited from earlier work.
[11] abbreviates: read-out: IC50 Without TM, A549, without tetrathiomolybdate.

Read-outs that look alike come from different tables or passages of the source. Bounds are passed on as bounds.

As to `N.N.[Cl][Pt][Cl]` [Cisplatin, cisplatin], the IC50 in series [1] is 3.5 ± 1.2 µM. Moreover, the “difference in activity under hypoxic versus normoxic conditions” value in [2] is recorded as “no difference”.

As for `O=[N+]([O-])[O-].O=[N+]([O-])[O-].[Co+2]` [Co(NO3)2, reference compound], the IC50 in series [1] was > 500 µM. Also, in [3], the “Hypoxia/Normoxia Ratio of uptake” value came out at 0.88 ± 0.09, the “Co/Protein (Hypoxia)” value was determined as 33 ± 3 pg/µg and the “Co/Protein (Normoxia)” value worked out at 37 ± 2 pg/µg.

Take `NC(=S)N/N=C/C=N/NC(N)=S` [GTS, glyoxal bis(thiosemicarbazone)]: the figures for the IC50 in series [1] and in series [4] (setting [11]) were > 20 µM and 0.02 ± 0.01 µM, respectively.

Consider `[SH-].[SH-].[S]=[Mo]=[S]` [TM, tetrathiomolybdate], for which, in series [4] (A549, 5 μM concentration), the “effect on cell viability” value was “a TM does not affect the cell viability at 5 μM concentration”.

In [5] (HeLa cells, in our lab), `Nc1n[n+]([O-])c2ccccc2[n+]1[O-]` [Tirapazamine] registered a hypoxia selectivity index of 3.3. Besides, the IC50 stood at 13 ± 4.2 µM in [5] (read-out: IC50 HeLa Hypoxia); 44 ± 19 µM in [5] (read-out: IC50 HeLa Normoxia); 11 ± 6.5 µM in [4] (Homo sapiens, A549, read-out: IC50 A549 Hypoxia); 60 ± 5.4 µM in series [4] (Homo sapiens, A549, read-out: IC50 A549 Normoxia). Moreover, the “typical hypoxia selectivity index” value in [6] is 10.

Consider `CC(=NN=C(N)[S-])C(C)=NN=C(N)[S-].NCc1ccccc1.NCc1ccccc1.O=[N+]([O-])[O-].[Co+3]` [[Co(ATS)(BnA)2]^+], for which, in series [7], the “E1/2,Co(II/I)” value is −1.18 V and the “Epc, Co(III/II)” value is recorded as −0.83 V. Besides, in series [8], the “% Disubstituted” value is on record as 93%, the “% Intact” value was found to be 0% and the “% Monosubstituted” value turned out to be 7%.

As to `CC(=NN=C(N)[S-])C(C)=NN=C(N)[S-].O=[N+]([O-])[O-].[Co+3].c1c[nH]cn1.c1c[nH]cn1` [[Co(ATS)(Im)2]^+], in series [7], the “E1/2,Co(II/I)” value is −1.19 V and the “Epc, Co(III/II)” value is −0.86 V. Further, in series [8], the “% Disubstituted” value is listed as 46%, the “% Intact” value was found to be 11% and the “% Monosubstituted” value stood at 43%.

Turning to `CC(=NN=C(N)[S-])C(C)=NN=C(N)[S-].N.N.O=[N+]([O-])[O-].[Co+3]` [[Co(ATS)(NH3)2]^+], in [7], the “E1/2,Co(II/I)” value is −1.18 V and the “Epc, Co(III/II)” value is given as −1.10 V. Further, in [8], the “% Disubstituted” value came to 35%, the “% Intact” value is on record as 38% and the “% Monosubstituted” value was determined as 27%.

As to `NC([S-])=NN=CC=NN=C(N)[S-].O=[N+]([O-])[O-].[Co+3].c1c[nH]cn1.c1c[nH]cn1` [[Co(GTS)(Im)2]^+], the IC50 in series [1] is > 250 µM. For the same compound, in series [7], the “E1/2,Co(II/I)” value is given as “–1.00 V” and the “Epc, Co(III/II)” value is recorded as “–0.72 V”. Also, the IC50 in series [4] (setting [11]) came out at 2.6 ± 0.4 µM. In series [8], the “% Disubstituted” value turned out to be 58% and the “% Intact” value amounted to 6%. In series [3], the “Hypoxia/Normoxia Ratio of uptake” value came to 1.40 ± 0.09, the “Co/Protein (Hypoxia)” value came to 20 ± 1 pg/µg and the “Co/Protein (Normoxia)” value amounted to 15 ± 1 pg/µg.

`CC(C=NN=C(N)[S-])=NN=C(N)[S-].NCc1ccccc1.NCc1ccccc1.O=[N+]([O-])[O-].[Co+3]` [[Co(PTS)(BnA)2]^+]: in series [7], the “E1/2,Co(II/I)” value is on record as “–1.14 V” and the “Epc, Co(III/II)” value was “–0.84 V”. In addition, in series [8], the “% Disubstituted” value is listed as 93%, the “% Intact” value came out at 1% and the “% Monosubstituted” value was found to be 6%.

Consider `CC(C=NN=C(N)[S-])=NN=C(N)[S-].O=[N+]([O-])[O-].[Co+3].c1c[nH]cn1.c1c[nH]cn1` [[Co(PTS)(Im)2]^+], for which, in series [7], the “E1/2,Co(II/I)” value is recorded as “–1.12 V” and the “Epc, Co(III/II)” value is on record as “–0.84 V”. In [8], the “% Disubstituted” value was determined as 54%, the “% Intact” value worked out at 7% and the “% Monosubstituted” value was determined as 39%.

Consider `CC(C=NN=C(N)[S-])=NN=C(N)[S-].N.N.O=[N+]([O-])[O-].[Co+3]` [[Co(PTS)(NH3)2]^+], for which, in series [7], the “E1/2,Co(II/I)” value was “–1.11 V” and the “Epc, Co(III/II)” value was “–0.92 V”. Also, in series [8], the “% Disubstituted” value is 22%, the “% Intact” value came out at 56% and the “% Monosubstituted” value was 22%.

As to `CN=C([S-])N/N=C(C)/C(C)=N/NC([S-])=NC.[Cu+2]` [[Cu(ATSM)]], in [9], the hypoxia selectivity is reported as 5 ×. The reduction potential in [10] was −0.59 V.

For orientation: IC50 means the point on the concentration scale where inhibition reaches its midpoint.

Source of the values: paper PMC8113979 (Inorganic chemistry, 2017).
